Test results taken from ChEMBL document CHEMBL3352626, “Synthesis and biological evaluation of novel oxindole-based RTK inhibitors as anti-cancer agents” (Bioorg Med Chem, 2014).
Calls of active or inactive are those of the source. No cut-off for these calls is given here.

Columns and labels:
[1] = target: T1, Aurora kinase B (Homo sapiens, UniProt Q96GD4); assay: Inhibition of recombinant Aur B (unknown origin) at 10 uM after 1 hr by microfluidic assay
Procedure, shortened: (§1)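 Caliper microfluidic mobility-shift assay using recombinant kinases from Carna. Enzyme, substrate, ATP (at Km) and compound reacted for 1 h, then stopped with EDTA. Substrate-to-phosphoproduct conversion read on EZ Reader II. Percent inhibition calculated relative to no-enzyme blanks and full-reaction wells, each containing 2.5% DMSO.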

[2] = target: Platelet-derived growth factor receptor beta (Homo sapiens) (UniProt P09619); assay: Inhibition of recombinant PDGFRb (unknown origin) at 0.1 uM after 1 hr by microfluidic assay; procedure, shortened: as §1
Platelet-derived growth factor receptor beta (Homo sapiens), sequence (P09619 whole entry): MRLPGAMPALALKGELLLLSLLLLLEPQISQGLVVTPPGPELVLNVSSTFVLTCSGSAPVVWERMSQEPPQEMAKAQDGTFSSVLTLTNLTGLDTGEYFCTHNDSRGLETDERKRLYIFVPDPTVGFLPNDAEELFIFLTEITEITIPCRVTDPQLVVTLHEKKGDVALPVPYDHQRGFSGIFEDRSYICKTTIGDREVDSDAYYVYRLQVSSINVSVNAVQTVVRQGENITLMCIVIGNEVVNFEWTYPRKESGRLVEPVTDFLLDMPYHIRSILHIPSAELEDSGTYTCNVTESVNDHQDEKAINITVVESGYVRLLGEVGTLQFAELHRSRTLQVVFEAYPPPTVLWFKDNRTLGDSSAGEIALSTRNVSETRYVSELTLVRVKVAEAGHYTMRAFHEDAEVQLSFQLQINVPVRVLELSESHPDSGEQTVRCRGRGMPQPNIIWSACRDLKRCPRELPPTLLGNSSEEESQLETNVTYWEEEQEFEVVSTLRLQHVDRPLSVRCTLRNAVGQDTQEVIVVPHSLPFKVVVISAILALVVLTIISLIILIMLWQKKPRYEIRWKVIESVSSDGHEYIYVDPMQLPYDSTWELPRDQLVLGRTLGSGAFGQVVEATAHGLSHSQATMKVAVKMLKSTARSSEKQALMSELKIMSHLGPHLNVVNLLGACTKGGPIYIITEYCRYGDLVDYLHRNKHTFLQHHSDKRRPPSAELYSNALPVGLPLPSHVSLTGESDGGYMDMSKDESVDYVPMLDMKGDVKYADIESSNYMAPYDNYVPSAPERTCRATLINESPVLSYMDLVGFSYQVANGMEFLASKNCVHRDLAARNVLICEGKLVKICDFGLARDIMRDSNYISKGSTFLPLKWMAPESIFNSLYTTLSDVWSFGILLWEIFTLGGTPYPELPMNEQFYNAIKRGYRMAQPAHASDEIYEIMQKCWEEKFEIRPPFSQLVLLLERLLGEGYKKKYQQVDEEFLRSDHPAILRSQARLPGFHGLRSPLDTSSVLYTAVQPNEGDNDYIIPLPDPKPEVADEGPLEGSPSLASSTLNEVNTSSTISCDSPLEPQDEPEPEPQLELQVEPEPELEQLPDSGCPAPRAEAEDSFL

[3] = Antiproliferative activity against human SKBR3 cells at 10 uM after 72 hrs by MTS assay; type: functional, SK-BR-3
Procedure, shortened: (§2)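 Single-concentration screen. Cells at 4 × 10^4 cells/ml, seeded and incubated overnight, then given 10 µM compound in DMSO for 72 h (37 °C, 5% CO2), with DMSO-only controls. MTS added for 4 h and A490 read. Percent inhibition = (1 − OD490 treated/OD490 control) × 100, from triplicate experiments.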

[4] = system: A549; assay: Antiproliferative activity against human A549 cells after 72 hrs by MTS assay; type: functional, cell-based; settings: A549, 72 h
Procedure, shortened: (§3)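 Cells at 4 × 10^4 cells/ml, seeded and left overnight, then exposed in triplicate to 30, 10, 3, 1, 0.3 and 0.1 µM compound in DMSO for 72 h at 37 °C under 5% CO2. MTS dye added for 4 h and absorbance read at 490 nm. Inhibition = (1 − OD treated/OD DMSO control) × 100. IC50 derived from the dilution series.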

[5] = target: Epidermal growth factor receptor (Homo sapiens) (UniProt P00533); assay: Inhibition of recombinant EGFR (unknown origin) at 0.1 uM after 1 hr by microfluidic assay; procedure, shortened: as §1
Epidermal growth factor receptor (Homo sapiens), sequence (P00533 whole entry): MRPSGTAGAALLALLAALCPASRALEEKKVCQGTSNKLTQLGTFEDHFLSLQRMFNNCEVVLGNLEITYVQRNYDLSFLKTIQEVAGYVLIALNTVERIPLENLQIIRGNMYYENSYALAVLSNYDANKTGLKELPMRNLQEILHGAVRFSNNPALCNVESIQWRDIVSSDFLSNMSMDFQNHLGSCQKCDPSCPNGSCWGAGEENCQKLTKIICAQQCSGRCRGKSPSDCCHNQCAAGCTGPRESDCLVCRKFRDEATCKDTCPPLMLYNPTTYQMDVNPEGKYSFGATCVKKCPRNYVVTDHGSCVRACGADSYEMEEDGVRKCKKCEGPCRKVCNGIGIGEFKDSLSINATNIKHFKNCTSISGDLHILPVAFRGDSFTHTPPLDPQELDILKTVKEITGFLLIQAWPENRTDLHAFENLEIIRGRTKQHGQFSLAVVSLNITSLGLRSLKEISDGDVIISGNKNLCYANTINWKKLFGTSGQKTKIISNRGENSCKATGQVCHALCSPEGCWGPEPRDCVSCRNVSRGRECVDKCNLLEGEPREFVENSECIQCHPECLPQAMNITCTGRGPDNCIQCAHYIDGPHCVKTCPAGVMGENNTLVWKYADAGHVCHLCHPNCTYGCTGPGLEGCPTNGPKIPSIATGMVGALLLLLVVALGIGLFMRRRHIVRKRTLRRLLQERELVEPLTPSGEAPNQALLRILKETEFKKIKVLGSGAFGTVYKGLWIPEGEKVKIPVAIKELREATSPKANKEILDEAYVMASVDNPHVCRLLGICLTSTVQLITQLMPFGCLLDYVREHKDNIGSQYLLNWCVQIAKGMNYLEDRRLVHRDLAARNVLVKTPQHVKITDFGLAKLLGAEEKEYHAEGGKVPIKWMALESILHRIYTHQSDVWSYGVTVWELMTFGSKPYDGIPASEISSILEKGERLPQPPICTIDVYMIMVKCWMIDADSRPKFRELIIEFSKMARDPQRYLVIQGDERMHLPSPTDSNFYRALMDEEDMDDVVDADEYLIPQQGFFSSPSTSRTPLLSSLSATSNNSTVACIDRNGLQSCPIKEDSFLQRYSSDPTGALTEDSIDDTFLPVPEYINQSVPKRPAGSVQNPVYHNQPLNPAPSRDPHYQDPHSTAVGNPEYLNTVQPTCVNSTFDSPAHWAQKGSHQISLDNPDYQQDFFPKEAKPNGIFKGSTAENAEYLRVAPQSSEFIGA

[6] = Antiproliferative activity against rat NRK-52E cells after 72 hrs by MTS assay; type: cell-based
[7] = Cell cycle arrest in human SGC7901 cells assessed as reduction of cells in S phase at 3 to 6 uM after 24 hrs by flow cytometry; type: functional, cell-based; settings: SGC-7901
Procedure, shortened: (§4)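 Cells seeded in 60 mm plates, treated for 24 h, washed twice in PBS and fixed in ice-cold 75% ethanol. Stained overnight at 4 °C with PI ([…]) containing RNase 180 U/ml, 0.15% Triton X-100 and polyethylene glycol in 4 mmol/l citrate, pH 7.8. DNA content measured by FACScan flow cytometry against a DMSO group. Mean ± SEM of three independent experiments.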

[8] = target: T2, Mast/stem cell growth factor receptor Kit (Homo sapiens, UniProt P10721); assay: Inhibition of recombinant c-Kit (unknown origin) at 10 uM after 1 hr by microfluidic assay; procedure, shortened: as §1
T2 sequence (P10721 whole entry): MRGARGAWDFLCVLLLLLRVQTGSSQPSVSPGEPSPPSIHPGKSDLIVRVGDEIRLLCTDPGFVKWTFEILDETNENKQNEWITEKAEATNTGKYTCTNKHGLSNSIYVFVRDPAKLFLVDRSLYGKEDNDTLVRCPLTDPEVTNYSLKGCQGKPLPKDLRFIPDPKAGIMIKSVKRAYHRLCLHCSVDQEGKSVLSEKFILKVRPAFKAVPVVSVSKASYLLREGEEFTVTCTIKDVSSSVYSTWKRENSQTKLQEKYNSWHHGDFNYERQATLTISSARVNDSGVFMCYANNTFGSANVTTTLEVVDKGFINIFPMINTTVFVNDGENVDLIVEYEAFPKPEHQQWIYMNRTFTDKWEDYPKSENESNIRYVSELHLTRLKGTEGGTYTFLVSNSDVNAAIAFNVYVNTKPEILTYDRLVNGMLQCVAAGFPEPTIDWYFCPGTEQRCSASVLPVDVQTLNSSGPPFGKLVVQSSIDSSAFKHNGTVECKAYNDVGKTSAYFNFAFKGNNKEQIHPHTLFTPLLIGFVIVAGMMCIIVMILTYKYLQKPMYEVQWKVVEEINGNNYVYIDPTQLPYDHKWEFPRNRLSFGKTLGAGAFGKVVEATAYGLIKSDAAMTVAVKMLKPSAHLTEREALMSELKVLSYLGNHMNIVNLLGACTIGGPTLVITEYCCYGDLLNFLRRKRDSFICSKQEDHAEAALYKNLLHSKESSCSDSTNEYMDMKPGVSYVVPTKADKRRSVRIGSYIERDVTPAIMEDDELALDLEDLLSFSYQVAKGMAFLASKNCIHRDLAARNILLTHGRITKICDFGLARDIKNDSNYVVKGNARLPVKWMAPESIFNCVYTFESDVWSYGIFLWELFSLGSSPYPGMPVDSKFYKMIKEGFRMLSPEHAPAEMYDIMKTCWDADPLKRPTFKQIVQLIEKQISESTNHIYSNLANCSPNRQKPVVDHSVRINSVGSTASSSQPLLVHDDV

[9] = target: Platelet-derived growth factor receptor beta (Homo sapiens) (UniProt P09619); assay: Inhibition of recombinant PDGFRb (unknown origin) at 1 uM after 1 hr by microfluidic assay; procedure, shortened: as §1
[10] = target: T3, Serine/threonine-protein kinase Sgk1 (Homo sapiens) (UniProt O00141); assay: Inhibition of recombinant SGK1 (unknown origin) at 1 uM after 1 hr by microfluidic assay; procedure, shortened: as §1
T3 sequence (whole entry): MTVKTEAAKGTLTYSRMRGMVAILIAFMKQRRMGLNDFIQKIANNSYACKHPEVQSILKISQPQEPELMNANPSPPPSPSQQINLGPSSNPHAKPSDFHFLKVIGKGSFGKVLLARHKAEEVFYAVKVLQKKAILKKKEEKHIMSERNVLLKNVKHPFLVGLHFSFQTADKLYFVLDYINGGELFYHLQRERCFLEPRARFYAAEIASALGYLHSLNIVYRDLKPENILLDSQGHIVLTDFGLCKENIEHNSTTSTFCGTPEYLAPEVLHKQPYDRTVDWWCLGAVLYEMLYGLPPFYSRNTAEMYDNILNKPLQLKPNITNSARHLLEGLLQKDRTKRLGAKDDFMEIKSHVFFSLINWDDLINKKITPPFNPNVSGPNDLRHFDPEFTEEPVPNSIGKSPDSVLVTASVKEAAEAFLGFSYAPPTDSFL

[11] = target: T1, Aurora kinase B; assay: Inhibition of recombinant Aur B (unknown origin) at 0.1 uM after 1 hr by microfluidic assay; procedure, shortened: as §1
[12] = Antiproliferative activity against human Bel7402 cells after 72 hrs by MTS assay; type: functional, cell-based; settings: Bel-7402, 72 h; procedure, shortened: as §3
[13] = Antiproliferative activity against human H460 cells at 10 uM after 72 hrs by MTS assay; type: functional, NCI-H460
[14] = target: Epidermal growth factor receptor (Homo sapiens) (UniProt P00533); assay: Inhibition of recombinant EGFR (unknown origin) at 1 uM after 1 hr by microfluidic assay; procedure, shortened: as §1
[15] = target: Vascular endothelial growth factor receptor 2 (Homo sapiens) (UniProt P35968); assay: Inhibition of recombinant KDR (unknown origin) at 0.1 uM after 1 hr by microfluidic assay; procedure, shortened: as §1
Vascular endothelial growth factor receptor 2 (Homo sapiens), sequence (P35968 whole entry): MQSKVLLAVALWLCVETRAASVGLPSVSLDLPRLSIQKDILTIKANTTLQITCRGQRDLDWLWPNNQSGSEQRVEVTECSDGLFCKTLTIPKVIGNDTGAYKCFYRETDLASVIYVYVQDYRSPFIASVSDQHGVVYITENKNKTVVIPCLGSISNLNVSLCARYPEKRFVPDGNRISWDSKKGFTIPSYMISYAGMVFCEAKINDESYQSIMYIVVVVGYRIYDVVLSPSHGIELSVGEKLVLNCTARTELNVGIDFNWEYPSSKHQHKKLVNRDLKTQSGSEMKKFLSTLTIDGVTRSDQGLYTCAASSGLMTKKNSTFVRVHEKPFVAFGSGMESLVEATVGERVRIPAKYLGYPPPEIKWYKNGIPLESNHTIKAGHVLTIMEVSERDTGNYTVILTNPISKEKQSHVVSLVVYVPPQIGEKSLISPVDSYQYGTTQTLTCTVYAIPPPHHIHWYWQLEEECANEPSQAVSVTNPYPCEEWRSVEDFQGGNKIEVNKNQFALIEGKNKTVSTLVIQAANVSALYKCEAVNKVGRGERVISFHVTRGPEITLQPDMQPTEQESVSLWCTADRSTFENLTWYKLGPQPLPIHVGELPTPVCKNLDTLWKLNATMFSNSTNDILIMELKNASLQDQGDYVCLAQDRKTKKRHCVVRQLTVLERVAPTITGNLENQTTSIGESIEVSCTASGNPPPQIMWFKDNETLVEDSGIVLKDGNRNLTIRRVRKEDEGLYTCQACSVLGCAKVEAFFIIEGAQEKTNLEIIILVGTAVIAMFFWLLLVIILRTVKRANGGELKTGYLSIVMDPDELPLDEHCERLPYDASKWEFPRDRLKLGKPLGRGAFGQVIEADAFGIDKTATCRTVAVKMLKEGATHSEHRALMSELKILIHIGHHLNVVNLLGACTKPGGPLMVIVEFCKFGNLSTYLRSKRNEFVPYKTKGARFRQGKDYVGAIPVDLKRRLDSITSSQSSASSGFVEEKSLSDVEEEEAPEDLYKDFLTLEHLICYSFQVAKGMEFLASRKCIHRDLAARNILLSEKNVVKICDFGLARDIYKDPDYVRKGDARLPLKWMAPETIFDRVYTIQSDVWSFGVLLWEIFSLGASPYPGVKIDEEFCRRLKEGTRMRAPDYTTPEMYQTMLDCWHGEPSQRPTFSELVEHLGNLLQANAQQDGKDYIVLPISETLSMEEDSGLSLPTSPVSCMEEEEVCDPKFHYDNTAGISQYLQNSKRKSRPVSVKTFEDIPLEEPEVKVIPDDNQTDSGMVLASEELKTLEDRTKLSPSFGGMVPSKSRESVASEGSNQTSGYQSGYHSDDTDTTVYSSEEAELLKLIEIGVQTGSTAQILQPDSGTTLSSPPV

[16] = target: Vascular endothelial growth factor receptor 2 (Homo sapiens) (UniProt P35968); assay: Inhibition of recombinant KDR (unknown origin) at 10 uM after 1 hr by microfluidic assay; procedure, shortened: as §1
[17] = system: A549; assay: Cell cycle arrest in human A549 cells assessed as reduction of cells in S phase at 3 to 6 uM after 24 hrs by flow cytometry; type: functional, cell-based; procedure, shortened: as §4
[18] = target: Platelet-derived growth factor receptor beta (Homo sapiens) (UniProt P09619); assay: Inhibition of recombinant PDGFRb (unknown origin) at 10 uM after 1 hr by microfluidic assay; procedure, shortened: as §1
[19] = Antiproliferative activity against human H460 cells after 72 hrs by MTS assay; type: functional, cell-based; settings: NCI-H460, 72 h; procedure, shortened: as §3
[20] = target: T2, Mast/stem cell growth factor receptor Kit; assay: Inhibition of recombinant c-Kit (unknown origin) at 1 uM after 1 hr by microfluidic assay; procedure, shortened: as §1
[21] = Antiproliferative activity against human PM8910 cells after 72 hrs by MTS assay; type: functional, cell-based; settings: PM8910, 72 h; procedure, shortened: as §3
[22] = system: U-251; assay: Antiproliferative activity against human U251 cells at 10 uM after 72 hrs by MTS assay; type: functional; procedure, shortened: as §2
[23] = target: T2, Mast/stem cell growth factor receptor Kit; assay: Inhibition of recombinant c-Kit (unknown origin) after 1 hr by microfluidic assay; procedure, shortened: as §1
[24] = Antiproliferative activity against human HCC827 cells at 10 uM after 72 hrs by MTS assay; type: functional
[25] = Cell cycle arrest in human PM8910 cells assessed as reduction of cells in S phase at 3 to 6 uM after 24 hrs by flow cytometry; type: functional, cell-based; procedure, shortened: as §4
[26] = Antiproliferative activity against human PM8910 cells at 10 uM after 72 hrs by MTS assay; type: functional
[27] = Antiproliferative activity against human HCC827 cells after 72 hrs by MTS assay; type: functional, cell-based; settings: HCC827, 72 h; procedure, shortened: as §3
[28] = Antiproliferative activity against human Bel7402 cells at 10 uM after 72 hrs by MTS assay; type: functional, Bel-7402
[29] = target: T1, Aurora kinase B; assay: Inhibition of recombinant Aur B (unknown origin) after 1 hr by microfluidic assay; procedure, shortened: as §1
[30] = target: T3, Serine/threonine-protein kinase Sgk1 (Homo sapiens); assay: Inhibition of recombinant SGK1 (unknown origin) at 0.1 uM after 1 hr by microfluidic assay; procedure, shortened: as §1
[31] = target: T2, Mast/stem cell growth factor receptor Kit; assay: Inhibition of recombinant c-Kit (unknown origin) at 0.1 uM after 1 hr by microfluidic assay; procedure, shortened: as §1
[32] = Cell cycle arrest at G1 phase in human PM8910 cells at 3 to 6 uM after 24 hrs by flow cytometry; type: functional, cell-based; procedure, shortened: as §4
[33] = system: A549; assay: Cell cycle arrest at G1 phase in human A549 cells at 3 to 6 uM after 24 hrs by flow cytometry; type: functional, cell-based; procedure, shortened: as §4
[34] = target: Epidermal growth factor receptor (Homo sapiens) (UniProt P00533); assay: Inhibition of recombinant EGFR (unknown origin) at 10 uM after 1 hr by microfluidic assay; procedure, shortened: as §1
[35] = system: A549; assay: Antiproliferative activity against human A549 cells at 10 uM after 72 hrs by MTS assay; type: functional
[36] = Antiproliferative activity against human SGC7901 cells after 72 hrs by MTS assay; type: functional, cell-based; settings: SGC-7901, 72 h; procedure, shortened: as §3
[37] = Antiproliferative activity against human SGC7901 cells at 10 uM after 72 hrs by MTS assay; type: functional, SGC-7901
[38] = target: T3, Serine/threonine-protein kinase Sgk1 (Homo sapiens); assay: Inhibition of recombinant SGK1 (unknown origin) at 10 uM after 1 hr by microfluidic assay; procedure, shortened: as §1
[39] = system: NCI-H1975; assay: Antiproliferative activity against human NCI-H1975 cells at 10 uM after 72 hrs by MTS assay; type: functional; procedure, shortened: as §2
[40] = target: Vascular endothelial growth factor receptor 2 (Homo sapiens) (UniProt P35968); assay: Inhibition of recombinant KDR (unknown origin) at 1 uM after 1 hr by microfluidic assay; procedure, shortened: as §1
[41] = target: T1, Aurora kinase B; assay: Inhibition of recombinant Aur B (unknown origin) at 1 uM after 1 hr by microfluidic assay; procedure, shortened: as §1
[42] = Cell cycle arrest at G1 phase in human SGC7901 cells at 3 to 6 uM after 24 hrs by flow cytometry; type: functional, cell-based; settings: SGC-7901; procedure, shortened: as §4
[43] = system: A549; assay: Cell cycle arrest in human A549 cells assessed as reduction of cells in S phase at 5 to 10 uM after 24 hrs by flow cytometry; type: functional, cell-based; procedure, shortened: as §4
[44] = Cell cycle arrest at G1 phase in human SGC7901 cells at 5 to 10 uM after 24 hrs by flow cytometry; type: functional, cell-based; settings: SGC-7901; procedure, shortened: as §4
[45] = system: A549; assay: Cell cycle arrest at G1 phase in human A549 cells at 5 to 10 uM after 24 hrs by flow cytometry; type: functional, cell-based; procedure, shortened: as §4
[46] = Cell cycle arrest in human PM8910 cells assessed as reduction of cells in S phase at 5 to 10 uM after 24 hrs by flow cytometry; type: functional, cell-based; procedure, shortened: as §4
[47] = Cell cycle arrest at G1 phase in human PM8910 cells at 5 to 10 uM after 24 hrs by flow cytometry; type: functional, cell-based; procedure, shortened: as §4
[48] = Cell cycle arrest in human SGC7901 cells assessed as reduction of cells in S phase at 5 to 10 uM after 24 hrs by flow cytometry; type: functional, cell-based; settings: SGC-7901; procedure, shortened: as §4

T1 sequence (Q96GD4 whole entry): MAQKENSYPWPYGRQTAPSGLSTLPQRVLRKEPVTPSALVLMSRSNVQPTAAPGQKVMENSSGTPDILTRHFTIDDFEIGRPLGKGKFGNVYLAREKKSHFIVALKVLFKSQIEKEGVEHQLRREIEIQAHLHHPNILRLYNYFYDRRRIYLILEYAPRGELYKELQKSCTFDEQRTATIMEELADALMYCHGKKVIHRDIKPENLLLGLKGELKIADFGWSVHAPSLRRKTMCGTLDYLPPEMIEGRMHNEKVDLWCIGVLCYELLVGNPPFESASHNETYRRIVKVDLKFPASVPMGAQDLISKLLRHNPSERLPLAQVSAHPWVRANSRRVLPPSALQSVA

SMILES: O=C1Nc2ccccc2/C1=C/c1ccc(N2CCN(C(=O)CCCl)CC2)cc1
- inhibition [1]: 88.3%
- inhibition [2]: 13.6%
- Activity [3]: 26.45%
- IC50 [4]: 3.04 µM
- inhibition [5]: 19.1%
- IC50 [6]: > 30 µM
- Activity [7]: Active
- inhibition [8]: 57.6%
- inhibition [9]: 46.7%
- inhibition [10]: 11.8%
- inhibition [11]: 14.4%
- IC50 [12]: 3.39 µM
- Activity [13]: 66.63%
- inhibition [14]: 20%
- inhibition [15]: 6%
- inhibition [16]: 62.6%
- Activity [17]: Active
- inhibition [18]: 76%
- IC50 [19]: 20.1 µM
- inhibition [20]: 56.4%
- IC50 [21]: 2.76 µM
- Activity [22]: 20.43%
- IC50 [23]: 0.071 µM
- Activity [24]: 56.47%
- Activity [25]: Active
- Activity [26]: 59.46%
- IC50 [27]: 12.7 µM
- Activity [28]: 49.21%
- IC50 [29]: 0.587 µM
- inhibition [30]: 3.56%
- inhibition [31]: 31.9%
- Activity [32]: Active
- Activity [33]: Active
- inhibition [34]: 24.3%
- Activity [35]: 54.9%
- IC50 [36]: 2.85 µM
- Activity [37]: 60.98%
- inhibition [38]: 42.4%
- Activity [39]: 67.22%
- inhibition [40]: 14.7%
- inhibition [41]: 53.5%
- Activity [42]: Active

SMILES: C=CC(=O)N1CCN(c2ccc(/C=C3\C(=O)Nc4ccccc43)cc2)CC1
- inhibition [1]: 93.5%
- inhibition [2]: 0.4%
- Activity [3]: 27.99%
- IC50 [4]: 10.1 µM
- inhibition [5]: 14.9%
- IC50 [6]: 28.8 µM
- inhibition [8]: 88.2%
- inhibition [9]: 26.2%
- inhibition [10]: 38.3%
- inhibition [11]: 4.5%
- IC50 [12]: 7.68 µM
- Activity [13]: 71.31%
- inhibition [14]: 30.1%
- inhibition [15]: 13.4%
- inhibition [16]: 30.6%
- inhibition [18]: 61.8%
- Activity [43]: Active
- Activity [44]: Active
- IC50 [19]: 11.5 µM
- inhibition [20]: 55.3%
- IC50 [21]: 6.74 µM
- Activity [22]: 31.7%
- IC50 [23]: 0.128 µM
- Activity [24]: 57.19%
- Activity [45]: Active
- Activity [26]: 59.52%
- IC50 [27]: 7 µM
- Activity [28]: 55.06%
- Activity [46]: Active
- IC50 [29]: 2.21 µM
- inhibition [30]: 2.2%
- inhibition [31]: 19.1%
- inhibition [34]: 75.4%
- Activity [35]: 50.28%
- IC50 [36]: 9.75 µM
- Activity [37]: 55.46%
- inhibition [38]: 90.7%
- Activity [47]: Active
- Activity [48]: Active
- Activity [39]: 60.01%
- inhibition [40]: 7.2%
- inhibition [41]: 41.6%
